Assay results from ChEMBL document CHEMBL1131493, “Inhibitors of farnesyl protein transferase. 4-Amido, 4-carbamoyl, and 4-carboxamido derivatives of 1-(8-chloro-6,11-dihydro-5H-benzo[5,6]- cyclohepta[1,2-b]pyridin-11-yl)piperazine and 1-(3-bromo-8-chloro-6,11- dihydro-5H-benzo[5,6]cyclohepta[1,2-b]pyridin-11-yl)piperazine” (J Med Chem, 1998).

What was measured:
[1] = molecular target: T1, Protein farnesyltransferase (Homo sapiens, UniProt P49354+P49356); experiment: In vitro inhibition of farnesyltransferase farnesylation of H-ras at […]
[2] = molecular target: T1, Protein farnesyltransferase; experiment: Inhibition of Farnesyltransferase from Ras-CVLS or Ras-CVLL in Cos-7 monkey kidney cells; assay type: cell-based, Chlorocebus aethiops
[3] = (§1) Maximal plasma concentration in nude mice after 25 mg/kg oral dose; assay type: ADME, organism-based; design: dose 25 mg/kg, route oral; conditions: mouse
Mus musculus [4] = experiment: In vivo antitumor efficacy in nude mice by injecting a dose of 25 mg/kg, as HCl salt in saline solution, perorally and the duration of action was reported; assay type: ADME, organism-based; design: dose 25 mg/kg, route oral; conditions: po
[5] = In vivo antitumor efficacy in nude mice by injecting a dose of 25 mg/kg, as HCl salt in saline solution, iv and the serum half-life was determined; assay type: ADME, organism-based; design: dose 25 mg/kg, route intravenous; conditions: mouse
[6] = Oral bioavailability in mouse (nude) (dose 25 mg/kg i.v.); assay type: ADME, organism-based; conditions: in vivo
[7] = molecular target: geranylgeranyltransferase type-I (Rattus norvegicus, UniProt P53610+Q04631); experiment: Inhibition of rat Geranylgeranyl transferase (GGPT); assay type: protein-complex assay
[8] = In vivo antitumor efficacy in nude mice by injecting a dose of 25 mg/kg, as HCl salt in saline solution, iv and the total drug exposure was determined. (0-24hr); assay type: ADME, organism-based; design: time < 24 hr, dose 25 mg/kg, route intravenous; conditions: mouse
[9] = molecular target: T1, Protein farnesyltransferase; experiment: In vitro inhibition of farnesyltransferase farnesylation of the H-ras oncogene; assay type: protein-complex assay
[10] = In vivo antitumor efficacy in nude mice by injecting a dose of 25 mg/kg, as HCl salt in saline solution, perorally and the total drug exposure was determined (0-24hr); assay type: ADME, organism-based; design: time < 24 hr, dose 25 mg/kg, route oral; conditions: mouse, po
[11] = In vivo antitumor efficacy in nude mice by injecting a dose of 25 mg/kg iv and serum half-life was determined; assay type: ADME, organism-based; design: dose 25 mg/kg, route intravenous; conditions: mouse
Outline: (§2)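 Serum pharmacokinetics in nude mice or cynomolgus monkeys after oral (po) or iv dosing. Compounds were given as hydrochloride salts in 20% HPβCD unless otherwise noted. Other formulations were the hydrochloride salt in saline, the micronized free base in 20% HPβCD or corn oil (po) with saline for iv, or the hydrochloride salt in 0.4% methyl cellulose (po).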

Mus musculus [12] = experiment: In vivo antitumor efficacy after peroral dose of 25 mg/kg in mice expressed as duration for which compound was present above IC50; assay type: ADME, organism-based; design: dose 25 mg/kg, route oral; conditions: po
Outline: as §2

[13] = In vivo antitumor efficacy in nude mice 0-24 hr after peroral dose of 25 mg/kg expressed as Area under the curve; assay type: ADME, organism-based; design: time < 24 hr, dose 25 mg/kg, route oral; conditions: nude, mouse, po
Outline: as §2

[14] = Oral bioavailability in mouse (nude) (dose of 25 mg/kg); assay type: ADME, organism-based; conditions: in vivo
Outline: as §2

[15] = as §1; assay type: ADME, organism-based; design: dose 25 mg/kg, route oral; conditions: mouse; remark: listed apart in the source
Outline: as §2

[16] = In vivo antitumor efficacy in nude mice after peroral dose of 25 mg/kg expressed as Area under the curve; assay type: ADME, organism-based; design: dose 25 mg/kg, route oral; conditions: mouse, po
Outline: as §2

[17] = In vivo antitumor efficacy peroral dose of 25 mg/kg expressed as duration for which compound was present above IC50; assay type: ADME, organism-based; design: dose 25 mg/kg, route oral; conditions: po
Outline: as §2

[18] = In vivo antitumor efficacy in nude mice 0-24 hr after intravenous dose of 25 mg/kg expressed as Area under the curve; assay type: ADME, organism-based; design: time < 24 hr, dose 25 mg/kg, route intravenous; conditions: mouse
Outline: as §2

[19] = Maximal plasma concentration in cynomolgus monkeys after 10 mg/kg oral dose; assay type: ADME, organism-based, Macaca fascicularis; design: dose 10 mg/kg, route oral; conditions: cynomolgus monkey, plasma
Outline: as §2

Cynomolgus monkey = experiment: In vivo antitumor efficacy after peroral dose of 10 mg/kg in cynomolgus monkeys expressed as duration for which compound was present above IC50; assay type: ADME, organism-based, Macaca fascicularis; design: dose 10 mg/kg, route oral; conditions: po
Outline: as §2

[20] = In vivo antitumor efficacy expressed as plasma area under the curve 0.4 hr after a peroral dose of 25 mg/kg in nude mice; assay type: ADME, organism-based; design: time < 0.4 hr, dose 25 mg/kg, route oral; conditions: mouse, po
Outline: as §2

[21] = In vivo antitumor efficacy expressed as plasma area under the curve 0.4 hr after iv dose of 25 mg/kg in nude mice; assay type: ADME, organism-based; design: time < 0.4 hr, dose 25 mg/kg, route intravenous
Outline: as §2

| SMILES | Cmax [3] [nM] | Time above IC50 (Mus musculus [4]) [h] | half-life [5] [min] | bioavailability [6] [%] | IC50 [7] [nM] | AUC at 24 h [8] [ng·h/mL] | IC50 [9] [nM] | AUC at 24 h [10] [ng·h/mL] | IC50 [2] [nM] | half-life [11] [min] | AUC at 24 h [13] [ng·h/mL] | bioavailability [14] [%] | Cmax [15] [nM] | also measured |
| --- | --- | --- | --- | --- | --- | --- | --- | --- | --- | --- | --- | --- | --- | --- |
| CN(C(=O)N1CCN(C2c3ccc(Cl)cc3CCc3cccnc32)CC1)c1ccncc1 (configuration not stated) | – | – | – | – | – | – | – | – | – | – | – | – | – | inhibition [1]: 0% |
| O=C(Cc1cc[n+]([O-])cc1)N1CCN([C@H]2c3ccc(Cl)cc3CCc3cccnc32)CC1 | – | – | – | – | – | 21500 | 490 | – | 5000 | 48 | 15500 | 72 | 10000 | Time above IC50 (Mus musculus [12]): 4 h |
| O=C(Cc1ccncc1)N1CCN(C2c3ccc(Cl)cc3CCc3cc(Br)cnc32)CC1 (configuration not stated) | – | – | – | – | > 39000 | – | 12 | – | 380 | 44.4 | 1100 | 20.8 | 900 | AUC [16]: 1100 ng·h/mL; Time above IC50 [17]: 6 h |
| O=C(Cc1cc[n+]([O-])cc1)N1CCN(C2c3ccc(Cl)cc3C=Cc3cc(Br)cnc32)CC1 (configuration not stated) | – | – | – | – | – | – | – | – | 350 | – | – | – | – | Cmax [19]: 1900 nM; AUC at 24 h [18]: 11700 ng·h/mL; Time above IC50 (Cynomolgus monkey): 31 h |
| O=C(Cc1ccncc1)N1CCN(C2c3ccc(Cl)cc3CCc3cccnc32)CC1 (configuration not stated) | – | – | – | – | > 46000 | – | – | – | – | 12 | – | 13 | 900 | AUC at 0.4 h [20]: 240 ng·h/mL; AUC at 0.4 h [21]: 1800 ng·h/mL; Time above IC50 [17]: 1 h |

Continued, in another order:

| Cmax [3] [nM] | Time above IC50 (Mus musculus [4]) [h] | half-life [5] [min] | bioavailability [6] [%] | IC50 [7] [nM] | AUC at 24 h [8] [ng·h/mL] | IC50 [9] [nM] | AUC at 24 h [10] [ng·h/mL] | SMILES | IC50 [2] [nM] | half-life [11] [min] | AUC at 24 h [13] [ng·h/mL] | bioavailability [14] [%] | Cmax [15] [nM] | also measured |
| --- | --- | --- | --- | --- | --- | --- | --- | --- | --- | --- | --- | --- | --- | --- |
| 3000 | 24 | 120 | 65 | > 38000 | 27200 | 72 | 17600 | O=C(CC1CCNCC1)N1CCN(C2c3ccc(Cl)cc3CCc3cc(Br)cnc32)CC1 (configuration not stated) | 170 | – | – | – | – | – |
| 80000 | 4 | 30 | 100 | > 35000 | 9900 | 50 | 33300 | CNC(=O)N1CCC(CC(=O)N2CCN(C3c4ccc(Cl)cc4CCc4cc(Br)cnc43)CC2)CC1 (configuration not stated) | 750 | – | – | – | – | – |
| 2000 | 24 | 342 | 100 | > 38000 | 14900 | – | 17000 | CN1CCCC(CC(=O)N2CCN(C3c4ccc(Cl)cc4CCc4cc(Br)cnc43)CC2)C1 (configuration not stated) | – | – | – | – | – | – |
| – | – | – | – | – | – | 380 | – | CC(C)(C(=O)N1CCN(C2c3ccc(Cl)cc3CCc3cc(Br)cnc32)CC1)c1ccc[n+]([O-])c1 (configuration not stated) | 2200 | 36 | 11700 | 47 | 11000 | Time above IC50 (Mus musculus [12]): 4 h; AUC at 24 h [18]: 25000 ng·h/mL |
